Results: PubChem BioAssay AID623895 (Broad Institute, 2012)
The source made the active and inactive calls.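 The calls were made as follows: active = compounds with an ATP-loss curve whose half-maximal dose stays within twice the top dose, in every run; inconclusive = mixed run calls, weak flat effects or poor fits; inactive = the rest, including opposite-direction effects.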

System: ldlA[mSR-BI] CHO cells viability, ATP luminescence, 24 h
Experiment: viability loss of SR-BI expressing CHO cells – cell-based, 24 h, ATP luminescence, dry powder, set 6, cytotoxicity control for SR-BI HDL uptake inhibitor project, dose response (AID 623895)
Conditions: not given
Summary of the method: (§1)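 material = ldlA[mSR-BI] cells | dosing = Eight-point compound dose series | incubation = 24 h at 37 °C, read after 10 min | signal = ATP luminescence (Cell Titer Glo) | read-out basis = viability IC50 from dose-response fit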

SMILES | AC50 [µM]
CCCCCCC1CCC/C1=N\NC(N)=S (stereo not drawn) | 3.81
COc1c(NC(=O)C(=O)c2ccc(OCCN3CCOCC3)c3ccccc23)cc(C(C)(C)C)cc1NS(C)(=O)=O | 34.3
C[C@@H]1CN([C@H](C)CN(C)C)C(=O)c2cc(NC(=O)Cc3cn(C)c4ccccc34)ccc2O[C@H]1CN(C)S(=O)(=O)c1ccc(Cl)cc1 | 15.3

System: not listed separately
Experiment: as above
Conditions: ldlA[mSR-BI] CHO cells viability, ATP luminescence, 24 h; at 35 µM (top of the series)
Summary of the method: as §1

SMILES | activity change, negative = cytotoxicity
C[C@@H]1CN([C@H](C)CO)C(=O)c2cc(NC(=O)Cc3cn(C)c4ccccc34)ccc2O[C@H]1CN(C)Cc1ccc(-c2ccccc2)cc1 | -34.9% (inactive)
C[C@@H]1CN([C@H](C)CO)C(=O)c2cc(N(C)C)ccc2O[C@H]1CN(C)S(=O)(=O)c1ccc(Cl)cc1 | -23.7% (inactive)
C[C@@H]1CN([C@H](C)CO)C(=O)c2cc(NC(=O)Cc3cn(C)c4ccccc34)ccc2O[C@H]1CN(C)S(C)(=O)=O | -4.79% (inactive)
C[C@@H]1CN([C@H](C)CO)C(=O)c2cc(NS(C)(=O)=O)ccc2O[C@H]1CN(C)S(=O)(=O)c1ccc(Cl)cc1 | -14.8% (inactive)
Cc1noc(C)c1S(=O)(=O)N(C)C[C@H]1Oc2c(NC(=O)c3nc4ccccc4s3)cccc2C(=O)N([C@H](C)CO)C[C@H]1C | -8.36% (inactive)
CC(C)CN(C(=O)COC(=O)C12CC3CC(CC(O)(C3)C1)C2)C1CCS(=O)(=O)C1 (stereo not drawn) | -14.1% (inactive)
CO[C@H]1CN(C)C(=O)c2ccc(NC(=O)C3CCCC3)cc2OC[C@@H](C)N(C(=O)CC2CC2)C[C@@H]1C | -11.9% (inactive)
O=C(C[C@H]1CC[C@H](NC(=O)CC2CC2)[C@@H](CO)O1)NCc1ccc(Cl)cc1 | -5.27% (inactive)
C[C@@H]1CN([C@H](C)CO)C(=O)c2cc(NC(=O)CCC(F)(F)F)ccc2O[C@H]1CN(C)S(=O)(=O)c1ccc(Cl)cc1 | -19.4% (inactive)
COc1cc(OC)cc(C(=O)Nc2nc(-c3ccc4c(c3)CCN4C(=O)CN3CCOCC3)cs2)c1 | 3.74% (inactive)
COc1ccc(NC(=O)Nc2ccc3c(c2)C(=O)N([C@H](C)CO)C[C@@H](C)[C@H](CN(C)S(=O)(=O)c2ccc(Cl)cc2)O3)cc1 | -15.6% (inactive)
O=C1C2C3C=CC(C3)C2C(=O)N1c1cccc(N2C(=O)C3C4C=CC(C4)C3C2=O)n1 (stereo not drawn) | -8.55% (inactive)
C[C@H]1CN([C@@H](C)CO)C(=O)c2cc(NC(=O)Cc3cn(C)c4ccccc34)ccc2O[C@@H]1CN(C)S(=O)(=O)c1ccc(Cl)cc1 | -20.1% (inactive)
COc1ccc(S(=O)(=O)Nc2ccc3c(c2)C(=O)N([C@H](C)CO)C[C@@H](C)[C@H](CN(C)S(=O)(=O)c2ccc(Cl)cc2)O3)cc1 | -22.9% (inactive)
C[C@@H]1CN([C@H](C)CO)C(=O)c2cc(NC(=O)Cc3cn(C)c4ccccc34)ccc2O[C@H]1CN(C)Cc1ccc(C(=O)O)cc1 | -1% (inactive)
C[C@@H]1CN([C@H](C)CO)C(=O)c2cc(NC(=O)Nc3ccccc3)ccc2O[C@H]1CN(C)S(=O)(=O)c1ccc(Cl)cc1 | -34.8% (inactive)
C[C@@H]1CN([C@H](C)CO)C(=O)c2cc(NC(=O)CCN3CCOCC3)ccc2O[C@H]1CN(C)S(=O)(=O)c1ccc(Cl)cc1 | 19.5% (inactive)
C[C@@H]1CN([C@H](C)CO)C(=O)c2cc(NC(=O)c3ccncc3)ccc2O[C@H]1CN(C)S(=O)(=O)c1ccc(Cl)cc1 | 4.97% (inactive)

SMILES | activity change, negative = cytotoxicity
C[C@@H]1CN([C@H](C)CO)C(=O)c2cc(NC(=O)Cn3cnnn3)ccc2O[C@H]1CN(C)S(=O)(=O)c1ccc(Cl)cc1 | 10.5% (inactive)
CC(=O)Nc1ccc(Cl)c(C(=O)Nc2ccc(N3CCN(C(=O)OC(C)(C)C)CC3)cc2)c1 | -29.2% (inactive)
C[C@H]1CN([C@@H](C)CO)C(=O)c2cc(NC(=O)Cc3cn(C)c4ccccc34)ccc2O[C@H]1CN(C)S(=O)(=O)c1ccc(Cl)cc1 | -23.6% (inactive)
C[C@@H]1CN([C@H](C)CO)C(=O)c2cc(NS(=O)(=O)c3cn(C)cn3)ccc2O[C@H]1CN(C)S(=O)(=O)c1ccc(Cl)cc1 | 1.24% (inactive)
C[C@@H]1CN([C@H](C)CO)C(=O)c2cc(NC(=O)Cc3cn(C)c4ccccc34)ccc2O[C@H]1CN(C)C(=O)Nc1ccccc1 | -12.4% (inactive)
COc1ccc(CN(C)C[C@@H]2Oc3ccc(NC(=O)Cc4cn(C)c5ccccc45)cc3C(=O)N([C@H](C)CO)C[C@H]2C)cc1 | -17.6% (inactive)
C[C@@H]1CN([C@H](C)CO)C(=O)c2cc(NC(=O)Cc3cn(C)c4ccccc34)ccc2O[C@H]1CN(C)C(=O)Nc1ccc(C(F)(F)F)cc1 | -31.9% (inactive)
COc1ccc(NC(=O)N(C)C[C@@H]2Oc3ccc(NC(=O)Cc4cn(C)c5ccccc45)cc3C(=O)N([C@H](C)CO)C[C@H]2C)cc1 | 13.1% (inactive)
C[C@@H]1CN([C@H](C)CO)C(=O)c2cc(NC(=O)Cc3cn(C)c4ccccc34)ccc2O[C@H]1CN(C)S(=O)(=O)c1ccccc1 | -5.11% (inactive)
CC(C)NC(=O)Nc1cccc2c1O[C@@H](CN(C)Cc1ccc(C(F)(F)F)cc1)[C@@H](C)CN([C@@H](C)CO)C2=O | -11.3% (inactive)
Cc1noc(C)c1NC(=O)N(C)C[C@@H]1Oc2ccc(NC(=O)Cc3cn(C)c4ccccc34)cc2C(=O)N([C@H](C)CO)C[C@H]1C | 10.5% (inactive)
Cc1ccc(OCc2cc(C(=O)N3CCCC(O)C3)no2)cn1 (stereo not drawn) | -19.7% (inactive)
C[C@@H]1CN([C@H](C)CO)C(=O)c2cc(NC(=O)CCCN(C)C)ccc2O[C@H]1CN(C)S(=O)(=O)c1ccc(Cl)cc1 | 15.7% (inactive)
C[C@@H]1CN([C@H](C)CO)C(=O)c2cc(NC(=O)Cc3cn(C)c4ccccc34)ccc2O[C@H]1CN(C)S(=O)(=O)c1cccs1 | -7.16% (inactive)
C[C@H](CO)N1C[C@H](C)[C@H](CN(C)CC2CCCCC2)Oc2c(NS(=O)(=O)c3cn(C)cn3)cccc2C1=O | 5.52% (inactive)
C[C@H](CO)N1C[C@H](C)[C@@H](CN(C)S(=O)(=O)c2ccc(Cl)cc2)Oc2ccc(NC(=O)Cc3cn(C)c4ccccc34)cc2C1=O | -25.3% (inactive)
C[C@@H]1CN([C@H](C)CO)C(=O)c2cc(NC(=O)Nc3ccc(C(F)(F)F)cc3)ccc2O[C@H]1CN(C)S(=O)(=O)c1ccc(Cl)cc1 | -31.8% (inactive)
